Measured values taken from ChEMBL document CHEMBL1944511, “Bakuchiol derivatives as novel and potent cytotoxic agents: a report” (Eur J Med Chem, 2012).
The source made the active and inactive calls. The calls are words filed in the database; no cut-off is given here.

Assays:
PC-3 = experiment: Growth inhibition of human PC3 cells at 50 uM after 48 hrs by sulpharhodamine B assay; type: functional; settings: PC-3, 48 h, read-out: GI
Summary of the method: (§1)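 Cells grown in RPMI-1640/MEM with 10% FCS, penicillin/streptomycin, 37 °C, 5% CO2. Seeded in 96-well plates, allowed to adhere overnight, then exposed 48 h to analogs in DMSO (vehicle <0.2% in controls). TCA-fixed, stained with 0.4% SRB in 1% acetic acid, dye solubilized in 10 mM Tris base, OD 570 nm (ref 620 nm). Mean ± SD of three experiments run in triplicate.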

THP-1 [1] = experiment: Growth inhibition of human THP1 cells at 50 uM after 48 hrs by sulpharhodamine B assay; type: functional; settings: THP-1, 48 h, read-out: GI; summary of the method: as §1
THP-1 [2] = experiment: Growth inhibition of human THP1 cells at 20 uM after 48 hrs by sulpharhodamine B assay; type: functional; settings: THP-1, 48 h, read-out: GI; summary of the method: as §1
MCF7 [3] = experiment: Growth inhibition of human MCF7 cells at 30 uM after 48 hrs by sulpharhodamine B assay; type: functional; settings: MCF7, 48 h, read-out: GI
Summary of the method: (§2)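 This is the SRB protein-stain assay on adherent cells in RPMI-1640/MEM with 10% FCS. Each compound in DMSO (vehicle <0.2%) was applied at a single fixed concentration for 48 h. Cells were fixed with TCA and stained with SRB, and the dye was solubilised in Tris and read at 570/620 nm. Percent growth inhibition is relative to vehicle-treated controls, reported as mean ± SD of three experiments run in triplicate.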

A549 [4] = experiment: Growth inhibition of human A549 cells at 30 uM after 48 hrs by sulpharhodamine B assay; type: functional; settings: A549, 48 h, read-out: GI; summary of the method: as §2
THP-1 [5] = experiment: Growth inhibition of human THP1 cells at 30 uM after 48 hrs by sulpharhodamine B assay; type: functional; settings: THP-1, 48 h, read-out: GI; summary of the method: as §1
HEp-2 [6] = experiment: Growth inhibition of human Hep2 cells at 50 uM after 48 hrs by sulpharhodamine B assay; type: functional; settings: HEp-2, 48 h, read-out: GI; summary of the method: as §2
HEp-2 [7] = experiment: Growth inhibition of human Hep2 cells at 20 uM after 48 hrs by sulpharhodamine B assay; type: functional; settings: HEp-2, 48 h, read-out: GI; summary of the method: as §2
A549 [8] = experiment: Growth inhibition of human A549 cells at 10 uM after 48 hrs by sulpharhodamine B assay; type: functional; settings: A549, 48 h, read-out: GI; summary of the method: as §2
A549 [9] = experiment: Growth inhibition of human A549 cells at 5 uM after 48 hrs by sulpharhodamine B assay; type: functional; settings: A549, 48 h, read-out: GI; summary of the method: as §2
DU-145 = experiment: Growth inhibition of human DU145 cells at 5 uM after 48 hrs by sulpharhodamine B assay; type: functional; settings: DU-145, 48 h, read-out: GI; summary of the method: as §2
THP-1 [10] = experiment: Growth inhibition of human THP1 cells at 10 uM after 48 hrs by sulpharhodamine B assay; type: functional; settings: THP-1, 48 h, read-out: GI; summary of the method: as §1
IMR-32 = experiment: Growth inhibition of human IMR32 cells at 10 uM after 48 hrs by sulpharhodamine B assay; type: functional; settings: IMR-32, 48 h, read-out: GI; summary of the method: as §2
HCT-15 [11] = experiment: Growth inhibition of human HCT15 cells at 20 uM after 48 hrs by sulpharhodamine B assay; type: functional; settings: HCT-15, 48 h, read-out: GI; summary of the method: as §2
HCT-15 [12] = experiment: Growth inhibition of human HCT15 cells at 10 uM after 48 hrs by sulpharhodamine B assay; type: functional; settings: HCT-15, 48 h, read-out: GI; summary of the method: as §2
MCF7 [13] = experiment: Cytotoxicity against human MCF7 cells after 48 hrs by sulpharhodamine B assay; type: functional, cell-based; settings: MCF7, 48 h
Summary of the method: (§3)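 Cells were grown in RPMI-1640/MEM with 10% FCS and penicillin/streptomycin at 37 °C under 5% CO2, then seeded and left to adhere overnight. Analogs in DMSO (vehicle <0.2%) were added at several concentrations for 48 h. Cells were fixed with cold 50% TCA, stained with 0.4% SRB in 1% acetic acid, solubilised in 10 mM Tris, and read at OD 570/620 nm. IC50 came from non-linear regression.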

SF-295 = experiment: Cytotoxicity against human SF295 cells after 48 hrs by sulpharhodamine B assay; type: functional, cell-based; settings: SF-295, 48 h; summary of the method: as §3
HCT-15 [14] = experiment: Cytotoxicity against human HCT15 cells after 48 hrs by sulpharhodamine B assay; type: functional, cell-based; settings: HCT-15, 48 h; summary of the method: as §3
HL-60 [15] = experiment: Cytotoxicity against human HL60 cells after 48 hrs by MTT assay; type: functional, cell-based; settings: for IC50: HL-60, 48 h
Summary of the method: (§4)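 Exponentially growing HL-60 cells (1.5×10^4 per well) in 96-well plates were exposed to a range of compound concentrations in DMSO, with vehicle-only controls. MTT (2.5 mg/mL stock) was added for 3–4 h at 37 °C, and formazan was dissolved in DMSO and read at OD 570/620 nm. […] Data are mean ± SD of n = 6 wells from two experiments.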

HL-60 [16] = experiment: Cytotoxicity against human HL60 cells by MTT assay; type: functional, cell-based; settings: TDE = time-dependent effect; summary of the method: as §4
HL-60 [17] = experiment: Induction of apoptosis in human HL60 cells assessed as DNA fragmentation after 24 hrs by agarose gel electrophoresis; type: functional, cell-based
Summary of the method: (§5)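 HL-60 cells (2×10^6/well/2 mL) treated 24 h in 6-well plates. DNA extracted with phenol:chloroform:isoamyl alcohol, ethanol-precipitated, run on 1% agarose at 80 V for 1.5 h in TAE.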

HL-60 [18] = experiment: Induction of apoptosis in human HL60 cells assessed as increase in […] sub-G0 fraction at 1 uM by propidium iodide staining-based flow cytometric analysis (reference value: 6%); type: functional
HL-60 [19] = experiment: Induction of apoptosis in human HL60 cells assessed as increase in […] sub-G0 fraction at 5 uM by propidium iodide staining-based flow cytometric analysis (reference value: 6%); type: functional
HL-60 [20] = experiment: Induction of apoptosis in human HL60 cells assessed as increase in […] sub-G0 fraction at 30 uM by propidium iodide staining-based flow cytometric analysis (reference value: 6%); type: functional
HL-60 [21] = experiment: Induction of apoptosis in human HL60 cells assessed as loss of mitochondrial membrane potential at 5 uM after 24 hrs by rodamine-123 staining-based flow cytometric analysis (reference value: 6%); type: functional
HL-60 [22] = experiment: Induction of apoptosis in human HL60 cells assessed as loss of mitochondrial membrane potential at 20 uM after 24 hrs by rodamine-123 staining-based flow cytometric analysis (reference value: 6%); type: functional
MCF7 [23] = experiment: Growth inhibition of human MCF7 cells at 20 uM after 48 hrs by sulpharhodamine B assay; type: functional; settings: MCF7, 48 h, read-out: GI; summary of the method: as §2
HL-60 [24] = experiment: Induction of apoptosis in human HL60 cells assessed as DNA fragmentation at 20 uM after 24 hrs by agarose gel electrophoresis; type: functional, cell-based; summary of the method: as §5
HL-60 [25] = experiment: Induction of apoptosis in human HL60 cells assessed as DNA fragmentation at 40 uM after 24 hrs by agarose gel electrophoresis; type: functional, cell-based; summary of the method: as §5

Compound	inhibition of growth at 50 µM (PC-3) [%]	inhibition of growth at 50 µM (THP-1 [1]) [%]	inhibition of growth at 20 µM (THP-1 [2]) [%]	inhibition of growth at 30 µM (MCF7 [3]) [%]	inhibition of growth at 30 µM (A549 [4]) [%]	inhibition of growth at 30 µM (THP-1 [5]) [%]	inhibition of growth at 50 µM (HEp-2 [6]) [%]	inhibition of growth at 20 µM (HEp-2 [7]) [%]	inhibition of growth at 10 µM (A549 [8]) [%]	inhibition of growth at 5 µM (A549 [9]) [%]	inhibition of growth at 5 µM (DU-145) [%]	inhibition of growth at 10 µM (THP-1 [10]) [%]	inhibition of growth at 10 µM (IMR-32) [%]	inhibition of growth at 20 µM (HCT-15 [11]) [%]	inhibition of growth at 10 µM (HCT-15 [12]) [%]	IC50 (MCF7 [13]) [µM]	IC50 (SF-295) [µM]	IC50 (HCT-15 [14]) [µM]	Activity (HL-60 [15])	IC50 (HL-60 [15]) [nM]	other results
COc1ccc(/C=C/[C@](C)(/C=C/c2ccc(O)cc2)CCC=C(C)C)cc1	93	86	78	52	55	60	62	58	47	24	20	62	32	61	50	23	22	13	Dose-dependent effect	2000	Activity (HL-60 [16]): tde; Activity (HL-60 [17]): Dose-dependent effect; Activity (HL-60 [18]): 5%; Activity (HL-60 [19]): 8%; Activity (HL-60 [20]): 66%; Activity (HL-60 [21]): 20.6%; Activity (HL-60 [22]): 51.4%; inhibition of growth at 20 µM (MCF7 [23]): 50%
CC1C(C(C)(C)O)CCC1(C)/C=C/c1ccc(O)cc1 (configuration not stated)	86	93	76	58	61	68	65	50	40	32	32	65	50	63	55	22	23	13	Dose-dependent effect	1800	Activity (HL-60 [16]): tde; Activity (HL-60 [24]): Active; Activity (HL-60 [25]): Active; Activity (HL-60 [18]): 8%; Activity (HL-60 [19]): 12%; Activity (HL-60 [20]): 68%; Activity (HL-60 [21]): 17.9%; Activity (HL-60 [22]): 49.1%; inhibition of growth at 20 µM (MCF7 [23]): 50%
